Experiments:
[1] = target: T1, Acetylcholinesterase (Electrophorus electricus, UniProt O42275); experiment: Inhibition of electric eel AChE by Ellman's method
[2] = target: Cholinesterase (Equus caballus, UniProt P81908); experiment: Inhibition of equine serum BuChE by Ellman's method
Method in brief: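 Modified Ellman assay with equine serum BuChE (enzyme stock 2.0 units/mL), run the same way as the AChE assay. Phosphate buffer pH 8.0 with DTNB (0.01 M stock). Inhibitor incubated 15 min with enzyme, buffer and DTNB before substrate was added. Absorbance rise at 412 nm read over 1 min at 37 °C. IC50 given as mean ± SEM of three experiments.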

[3] = Selectivity ratio of IC50 for equine serum BuChE to IC50 for electric eel AChE
Method in brief: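 Modified Ellman assays with electric eel AChE and equine serum BuChE (enzyme stocks 2.0 units/mL). AChE substrate was acetylthiocholine chloride (0.01 M stock), in phosphate buffer pH 8.0 with DTNB (0.01 M stock), after 15 min inhibitor preincubation. A412 read over 1 min at 37 °C. IC50s are means ± SEM of three experiments; ratio = IC50(BuChE)/IC50(AChE).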

[4] = target: T1, Acetylcholinesterase; experiment: Inhibition of electric eel AChE by LB plot

Cholinesterase, sequence (P81908 whole entry): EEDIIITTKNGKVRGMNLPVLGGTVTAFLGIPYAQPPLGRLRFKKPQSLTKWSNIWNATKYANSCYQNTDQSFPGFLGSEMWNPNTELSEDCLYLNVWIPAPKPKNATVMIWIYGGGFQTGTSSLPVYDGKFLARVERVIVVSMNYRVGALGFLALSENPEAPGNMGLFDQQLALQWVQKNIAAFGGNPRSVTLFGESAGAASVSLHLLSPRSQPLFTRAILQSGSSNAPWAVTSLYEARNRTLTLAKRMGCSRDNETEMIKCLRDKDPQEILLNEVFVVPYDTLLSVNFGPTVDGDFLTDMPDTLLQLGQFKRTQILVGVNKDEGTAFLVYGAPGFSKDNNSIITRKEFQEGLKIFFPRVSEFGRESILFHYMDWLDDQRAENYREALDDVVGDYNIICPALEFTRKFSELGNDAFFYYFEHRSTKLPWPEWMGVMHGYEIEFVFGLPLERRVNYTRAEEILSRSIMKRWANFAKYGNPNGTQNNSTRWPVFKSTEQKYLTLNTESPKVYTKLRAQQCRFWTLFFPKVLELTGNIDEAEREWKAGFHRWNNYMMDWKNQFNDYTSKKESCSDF
T1 sequence (O42275 whole entry): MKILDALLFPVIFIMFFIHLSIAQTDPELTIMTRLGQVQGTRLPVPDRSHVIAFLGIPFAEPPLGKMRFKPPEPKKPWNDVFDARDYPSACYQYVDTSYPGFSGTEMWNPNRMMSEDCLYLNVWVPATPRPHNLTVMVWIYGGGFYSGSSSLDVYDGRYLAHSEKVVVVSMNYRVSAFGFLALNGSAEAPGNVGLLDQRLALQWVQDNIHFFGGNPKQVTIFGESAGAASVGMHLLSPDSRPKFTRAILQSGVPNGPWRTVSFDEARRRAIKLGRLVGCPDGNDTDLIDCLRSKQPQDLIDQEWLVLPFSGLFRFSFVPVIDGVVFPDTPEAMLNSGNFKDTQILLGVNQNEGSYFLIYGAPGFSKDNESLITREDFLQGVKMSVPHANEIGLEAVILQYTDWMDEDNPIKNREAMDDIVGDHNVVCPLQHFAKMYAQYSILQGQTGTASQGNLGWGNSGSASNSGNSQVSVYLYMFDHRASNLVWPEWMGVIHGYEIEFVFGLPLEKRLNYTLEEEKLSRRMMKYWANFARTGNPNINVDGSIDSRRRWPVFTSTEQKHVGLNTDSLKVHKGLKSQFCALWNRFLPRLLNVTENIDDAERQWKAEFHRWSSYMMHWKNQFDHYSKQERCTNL

Row | Compound | IC50 [1] [µM] | IC50 [2] [µM] | Ratio IC50 [3] | Ki [4] [µM]
1 | CC[N+](C)(CC)CCCNC(=O)c1cnc2c3c(cccc13)-c1ccccc1C2=O | 0.65 | 9.72 | 15 | 
2 | C[N+](C)(C)CCNC(=O)c1cnc2c3c(cccc13)-c1ccccc1C2=O | 3.32 | 5.03 | 1 | 
3 | C[N+](C)(C)CCC(=O)Nc1ccc2c(c1)C(=O)c1cccc3ccnc-2c13 |  | 2.82 | 590 | 
4 | CC[N+](C)(CC)CCC(=O)Nc1ccc2c(c1)C(=O)c1cccc3ccnc-2c13 | 0.00262 | 5.19 | 1980 | 
5 | C[N+]1(CCC(=O)Nc2ccc3c(c2)C(=O)c2cccc4ccnc-3c24)CCCCC1 | 0.00048 | 0.6 | 1250 | 0.00031
6 | O=C1c2ccccc2-c2cccc3ccnc1c23 | 10.6 | 4.01 | 0.4 | 14.6
7 | CC[N+](C)(CC)CCNC(=O)c1cnc2c3c(cccc13)-c1ccccc1C2=O | 1.71 | 8.14 | 5 | 
8 | O=C(NCCO)c1cnc2c3c(cccc13)-c1ccccc1C2=O | 18 | 68.7 | 4 | 
9 | O=C(NCCCO)c1cnc2c3c(cccc13)-c1ccccc1C2=O | 12.2 | 53.3 | 4 | 
10 | C[N+]1(CCNC(=O)c2cnc3c4c(cccc24)-c2ccccc2C3=O)CCCCC1 | 0.35 | 6.76 | 16 | 
11 | C[N+]1(CCNC(=O)c2cnc3c4c(cccc24)-c2ccccc2C3=O)CCOCC1 | 1.24 | 11.7 | 9 | 
12 | C[N+](C)(C)CCCNC(=O)c1cnc2c3c(cccc13)-c1ccccc1C2=O | 3.16 | 2.71 | 1 | 
13 | C[N+]1(CCCNC(=O)c2cnc3c4c(cccc24)-c2ccccc2C3=O)CCOCC1 | 1.05 | 4.75 | 4 | 
14 | C[N+]1(CCCNC(=O)c2cnc3c4c(cccc24)-c2ccccc2C3=O)CCCCC1 | 0.11 | 6.24 | 57 | 0.11
15 | Nc1ccc2c(c1)C(=O)c1cccc3ccnc-2c13 |  | > 100 |  | 3.86

Reference: ChEMBL document CHEMBL1158399, “Synthesis, biological evaluation and molecular modeling of oxoisoaporphine and oxoaporphine derivatives as new dual inhibitors of acetylcholinesterase/butyrylcholinesterase” (Eur J Med Chem, 2009)
